We go through 13 molecules from ChEMBL document CHEMBL3407447, “Probing the molecular and structural elements of ligands binding to the active site versus an allosteric pocket of the human farnesyl pyrophosphate synthase” (Bioorg Med Chem Lett, 2015).

What is called IC50 is the point on the concentration scale where inhibition reaches its midpoint. The low end stands for inhibition by little substance, the high end for a need for much substance.

The source made the active and inactive calls. The calls are words filed in the database; no cut-off is given here.

The first experiment addresses T1, Farnesyl pyrophosphate synthase (Homo sapiens) (UniProt P14324).
T1 sequence (whole entry): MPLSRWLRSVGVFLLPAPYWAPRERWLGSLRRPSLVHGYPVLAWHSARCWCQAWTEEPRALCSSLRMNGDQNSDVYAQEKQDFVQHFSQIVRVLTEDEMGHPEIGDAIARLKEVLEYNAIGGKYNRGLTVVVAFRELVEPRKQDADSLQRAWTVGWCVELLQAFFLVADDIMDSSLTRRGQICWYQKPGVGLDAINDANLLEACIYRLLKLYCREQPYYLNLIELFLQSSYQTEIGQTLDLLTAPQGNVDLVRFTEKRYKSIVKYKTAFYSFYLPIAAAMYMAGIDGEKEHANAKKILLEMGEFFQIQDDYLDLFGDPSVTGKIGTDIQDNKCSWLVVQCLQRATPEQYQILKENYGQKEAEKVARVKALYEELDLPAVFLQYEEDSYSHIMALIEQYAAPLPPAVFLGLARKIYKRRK
Description: Inhibition of human FPPS at 10 uM.
Conditions: not given
In outline: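 Single fixed-concentration screen in the human FPPS enzyme inhibition assay, run alongside two known bisphosphonate inhibitors as positive controls.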
As to `Cc1[nH]c2ccccc2c1CC(P(=O)(O)O)P(=O)(O)O`, the inhibition entry was “Active”.

In the case of `CC(C)n1cc(CC(P(=O)(O)O)P(=O)(O)O)c2ccccc21`, the inhibition result was “Active”.

Take `CC(c1[nH]c2ccccc2c1CC(P(=O)(O)O)P(=O)(O)O)C1CCCC1` (centres undefined): the inhibition entry was “Active”.

For `Cc1c(CC(P(=O)(O)O)P(=O)(O)O)c2ccccc2n1C`, the inhibition result is “Active”.

On to `Cn1cc(CC(P(=O)(O)O)P(=O)(O)O)c2ccccc21`, for which the inhibition entry is “Active”.

`Cn1c(NCC(P(=O)(O)O)P(=O)(O)O)nc2ncccc21`: the inhibition result is “Active”.

Take `CCn1cc(CC(P(=O)(O)O)P(=O)(O)O)c2ccccc21`: the inhibition result is “Active”.

Turning to `CC(C)C(C)c1[nH]c2ccc(-c3ccccc3)cc2c1CC(P(=O)(O)O)P(=O)(O)O` (centres undefined), the inhibition entry was “Active”.

On to `Cn1c(NCC(P(=O)(O)O)P(=O)(O)O)nc2cccnc21`, for which the inhibition result was “inactive”.

Take `CC(C)(C)c1[nH]c2ccccc2c1CC(P(=O)(O)O)P(=O)(O)O`: the inhibition result was “Active”.

Regarding `CC(C)C(C)c1[nH]c2ccccc2c1CC(P(=O)(O)O)P(=O)(O)O` (centres undefined), the inhibition result is “Active”.

In another experiment the test system is Rattus norvegicus. Description: Reduction in hypercalcemia in sc dosed rat. In kind it is functional. The settings on record: read-out: MED.
Consider `O.O=P(O)(O)C(O)(Cn1ccnc1)P(=O)(O)O` [ZOLEDRONIC ACID], for which the minimal effective dose is 0.03 mg/kg.

As for `O=P(O)(O)C(O)(Cc1cnc2ccccn12)P(=O)(O)O` [MINODRONIC ACID], the minimal effective dose is 0.03 mg/kg.

For a further experiment, the target named is T2, Farnesyl pyrophosphate synthase (Homo sapiens, UniProt P14324).
T2 sequence (P14324 whole entry): T1 sequence (whole entry)
Put plainly: Inhibition of human FPPS.
Conditions: not given
In turn, `CC(C)C(C)c1[nH]c2ccc(-c3ccccc3)cc2c1CC(P(=O)(O)O)P(=O)(O)O` (centres undefined) displayed an IC50 of 1100 nM.
